Published values of several laboratories.
Lines come from different studies, so protocols differ.
Target: Histamine H1 receptor (HRH1, Homo sapiens, UniProt P35367)

Compound	assay	conditions	endpoint	value
CCCNc1nc2ccccc2n1Cc1ccc(Cl)cc1	ligand displacement	10 µM	inhibition	97.8%
C[C@H](NC(=O)Nc1cc2[nH]ncc2c(CO)n1)c1ccccn1	cell-free assay	10 µM	inhibition	4.18%
N#Cc1cc(Cn2c(N3CCCC3)nc3ccccc32)ccc1F	ligand displacement	10 µM	inhibition	73%
CCN(CC)c1ccc(C2Nc3ccc(C(=O)c4ccccc4)cc3NC3=C2C(=O)CC(C)(C)C3)cc1 (centres unmarked)	ligand displacement, radioligand	10 µM	inhibition	40%
CC(C)(C)OC(=O)N1CCCC1CNC1CCC(c2cc(F)ccc2F)(S(=O)(=O)c2ccc(Cl)cc2)CC1 (centres unmarked)	cell-free assay	10 µM	inhibition	25.6%
CN(C)CCOC1c2ccccc2CCc2ccccc21	binding	–	kon	1.1e+06 M⁻¹ s⁻¹
CCN(Cc1ccccc1C(F)(F)F)C(=O)C1CCN(S(=O)(=O)c2ccc3[nH]ncc3c2)CC1	ligand displacement, radioligand	10 µM	inhibition	26%
O=C(c1ccc(F)cc1)N(Cc1ccccc1)C1CCCCC1	cell-free assay	10 µM	inhibition	23%
CN(C)CCOC1c2ccccc2C=Cc2ccccc21	binding	–	kon	833000 M⁻¹ s⁻¹
CN1CCN(CCCOc2ccc(=O)n(-c3ccc(Cl)c(Cl)c3)n2)CC1	ligand displacement	1 µM	inhibition	40.7%
Oc1cccc(Nc2nc(-c3ccc(F)cc3F)cs2)c1	cell-free assay	10 µM	inhibition	-19.9%
CN1CCN(C2c3ccccc3CCc3ccccc32)CC1	binding	–	koff	0.002 s⁻¹
COc1ccc(-n2nc(OCCCN3CCCCC3)ccc2=O)cc1	ligand displacement	1 µM	inhibition	16.7%
CN1CCC(=C2c3ccccc3CCc3cccnc32)CC1	binding	–	koff	0.000147 s⁻¹
Ic1cccc2cnccc12	ligand displacement, radioligand	10 µM	inhibition	0%
CN1CCC(C2c3ccccc3C=Cc3ccccc32)CC1	binding	–	koff	0.00035 s⁻¹
O=C1N=C(N2CCCCN2)S/C1=C\c1ccc(F)cc1O	ligand displacement, radioligand	10 µM	inhibition	< 10%
